Measurements from ChEMBL document CHEMBL1208695, “Propenylamide and propenylsulfonamide cephalosporins as a novel class of anti-MRSA beta-lactams” (Bioorg Med Chem Lett, 2010).
In brackets after ≈: the same amount, converted by molar mass.

Columns and labels:
[1] = tested on: Staphylococcus aureus; experiment: Antibacterial activity against Staphylococcus aureus ATCC 25923; assay type: functional
[2] = tested on: Staphylococcus aureus; experiment: Antibacterial activity against Staphylococcus aureus 887 expressing beta-lactamase; assay type: functional
[3] = tested on: Staphylococcus aureus; experiment: Antibacterial activity against beta-lactamase deficient Staphylococcus aureus COL; assay type: functional
[4] = tested on: Staphylococcus aureus; experiment: Antibacterial activity against Staphylococcus aureus COL expressing beta-lactamase; assay type: functional
[5] = tested on: Streptococcus pneumoniae; experiment: Antibacterial activity against Streptococcus pneumoniae R6; assay type: functional
[6] = tested on: Escherichia coli; experiment: Antibacterial activity against Escherichia coli UB1005; assay type: functional
[7] = Inhibition of Staphylococcus epidermidis PBP2
How it was run: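 Enzyme: purified recombinant PBP2' from Staphylococcus epidermidis, used as the inhibition target.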

[8] = tested on: Staphylococcus aureus; experiment: Antibacterial activity against Staphylococcus aureus COL expressing beta-lactamase in presence of Sulbactam; assay type: functional

Row | Structure (SMILES) | MIC [1] [µg/mL] | MIC [2] [µg/mL] | MIC [3] [µg/mL] | MIC [4] [µg/mL] | MIC [5] [µg/mL] | MIC [6] [µg/mL] | IC50 [7] [µM] | MIC [8] [µg/mL]
1 | O=C(Cc1ccccc1)N[C@@H]1C(=O)N2C(C(=O)O)=C(/C=C/CNS(=O)(=O)c3ccccc3)CS[C@H]12 | 0.5 (≈ 0.974 µM) | 16 (≈ 31.2 µM) | > 32 | > 32 | 0.13 (≈ 0.253 µM) | > 32 | – | –
2 | CO/N=C(\C(=O)N[C@@H]1C(=O)N2C(C(=O)O)=C(/C=C/CNC(=O)c3cccnc3)CS[C@H]12)c1csc(N)n1 | 4 (≈ 7.36 µM) | 8 (≈ 14.7 µM) | > 32 | > 32 | ≤ 0.06 | 0.25 (≈ 0.46 µM) | > 500 | –
3 | CO/N=C(\C(=O)N[C@@H]1C(=O)N2C(C(=O)O)=C(/C=C/CNC(=O)C3CCCN3C)CS[C@H]12)c1csc(N)n1 (stereo partly specified) | 2 (≈ 3.64 µM) | 8 (≈ 14.6 µM) | > 32 | > 32 | ≤ 0.06 | 1 (≈ 1.82 µM) | > 500 | –
4 | CO/N=C(\C(=O)N[C@@H]1C(=O)N2C(C(=O)O)=C(/C=C/CNS(=O)(=O)c3cccnc3)CS[C@H]12)c1csc(N)n1 | 1 (≈ 1.73 µM) | 2 (≈ 3.45 µM) | > 32 | > 32 | ≤ 0.06 | 1 (≈ 1.73 µM) | 235 | –
5 | CC1(C)S[C@@H]2[C@H](NC(=O)[C@H](N)c3ccc(O)cc3)C(=O)N2[C@H]1C(=O)O [AMOXICILLIN] | 0.25 (≈ 0.684 µM) | 32 (≈ 87.6 µM) | 32 (≈ 87.6 µM) | > 32 | ≤ 0.06 | 8 (≈ 21.9 µM) | – | –
6 | Nc1nc(/C(=N/O)C(=O)N[C@@H]2C(=O)N3C(C(=O)O)=C(/C=C/CNS(=O)(=O)c4cccnc4)CS[C@H]23)c(Cl)s1 | 2 (≈ 3.33 µM) | 4 (≈ 6.67 µM) | 16 (≈ 26.7 µM) | 32 (≈ 53.3 µM) | ≤ 0.06 | 16 (≈ 26.7 µM) | 12 | –
7 | Nc1nc(/C(=N/O)C(=O)N[C@@H]2C(=O)N3C(C(=O)O)=C(/C=C/CNS(=O)(=O)c4ccccc4)CS[C@H]23)c(Cl)s1 | 0.5 (≈ 0.835 µM) | 1 (≈ 1.67 µM) | 8 (≈ 13.4 µM) | 16 (≈ 26.7 µM) | 0.25 (≈ 0.417 µM) | > 32 | 6 | –
8 | CC(=O)OCC1=C(C(=O)O)N2C(=O)[C@@H](NC(=O)Cc3cccs3)[C@H]2SC1 [CEPHALOTHIN] | 0.25 (≈ 0.631 µM) | 0.5 (≈ 1.26 µM) | > 32 | > 32 | 0.125 (≈ 0.315 µM) | 8 (≈ 20.2 µM) | – | –

More lines, now with the values ahead:

Row | MIC [1] [µg/mL] | MIC [2] [µg/mL] | MIC [3] [µg/mL] | MIC [4] [µg/mL] | MIC [5] [µg/mL] | MIC [6] [µg/mL] | IC50 [7] [µM] | MIC [8] [µg/mL] | Structure (SMILES)
9 | ≤ 0.06 | 0.5 (≈ 0.786 µM) | 1 (≈ 1.57 µM) | 16 (≈ 25.1 µM) | ≤ 0.06 | > 32 | 2 | 1 | O=C(CSc1ccc2ccccc2c1)N[C@@H]1C(=O)N2C(C(=O)O)=C(/C=C/CNS(=O)(=O)c3csc(Cl)c3)CS[C@H]12
10 | 0.25 (≈ 0.516 µM) | 8 (≈ 16.5 µM) | > 32 | > 32 | ≤ 0.06 | > 32 | – | – | CN1CCCC1C(=O)NC/C=C/C1=C(C(=O)O)N2C(=O)[C@@H](NC(=O)Cc3ccccc3)[C@H]2SC1 (stereo partly specified)
11 | ≤ 0.06 | – | > 32 | > 32 | ≤ 0.06 | > 32 | – | – | O=C(Cc1ccccc1)N[C@@H]1C(=O)N2C(C(=O)O)=C(/C=C/CNC(=O)c3cccnc3)CS[C@H]12
12 | 0.13 (≈ 0.229 µM) | 1 (≈ 1.76 µM) | 4 (≈ 7.06 µM) | > 32 | 0.13 (≈ 0.229 µM) | > 32 | – | 1 | CN1CCCC1C(=O)NC/C=C/C1=C(C(=O)O)N2C(=O)[C@@H](NC(=O)CSc3ccc4ccccc4c3)[C@H]2SC1 (stereo partly specified)
13 | 0.13 (≈ 0.235 µM) | 2 (≈ 3.61 µM) | 32 (≈ 57.8 µM) | > 32 | ≤ 0.06 | > 32 | – | – | O=C(Cc1ccccc1)N[C@@H]1C(=O)N2C(C(=O)O)=C(/C=C/CNS(=O)(=O)c3csc(Cl)c3)CS[C@H]12
14 | ≤ 0.06 | 2 (≈ 3.65 µM) | 8 (≈ 14.6 µM) | > 32 | ≤ 0.06 | > 32 | 22 | – | CCS(=O)(=O)NC/C=C/C1=C(C(=O)O)N2C(=O)[C@@H](NC(=O)CSc3ccc4ccccc4c3)[C@H]2SC1
15 | ≤ 0.06 | 1 (≈ 1.85 µM) | 4 (≈ 7.4 µM) | 32 (≈ 59.2 µM) | ≤ 0.06 | > 32 | 50 | 4 | CN(C)CC(=O)NC/C=C/C1=C(C(=O)O)N2C(=O)[C@@H](NC(=O)CSc3ccc4ccccc4c3)[C@H]2SC1
16 | ≤ 0.06 | 2 (≈ 3.36 µM) | 1 (≈ 1.68 µM) | 32 (≈ 53.7 µM) | ≤ 0.06 | > 32 | 20 | – | O=C(CSc1ccc2ccccc2c1)N[C@@H]1C(=O)N2C(C(=O)O)=C(/C=C/CNS(=O)(=O)c3ccccc3)CS[C@H]12
17 | 0.13 (≈ 0.232 µM) | 1 (≈ 1.78 µM) | 4 (≈ 7.13 µM) | > 32 | ≤ 0.06 | > 32 | 31 | 1 | O=C(CSc1ccc2ccccc2c1)N[C@@H]1C(=O)N2C(C(=O)O)=C(/C=C/CNC(=O)c3cccnc3)CS[C@H]12
18 | ≤ 0.06 | 0.5 (≈ 0.955 µM) | 1 (≈ 1.91 µM) | 16 (≈ 30.6 µM) | ≤ 0.06 | > 32 | – | – | O=C(CSc1ccc2ccccc2c1)N[C@@H]1C(=O)N2C(C(=O)O)=C(/C=C/CNC(=O)C3CC3)CS[C@H]12
